Converted amounts (≈) assume the structure as drawn.
Tests used:
Dipeptidyl peptidase 1 [1] = molecular target: T1, Dipeptidyl peptidase 1 (Homo sapiens, UniProt P53634); experiment: Inhibition of human recombinant DPP1 using Gly-Arg-AMC as substrate preincubated for 30 mins followed by substrate addition by fluorometric assay
Summary of the method: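 Isolated human recombinant DPP1 was run in a fluorometric assay in piperazine-based buffer. Compound was pre-incubated with enzyme for 30 min at rt, then Gly-Arg-AMC dipeptide substrate was added. Data were curve-fitted to give pIC50, as the mean of at least two experiments.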

Dipeptidyl peptidase 1 [2] = molecular target: T1, Dipeptidyl peptidase 1; experiment: Inhibition of DPP1 in human U937 cells using Gly-Phe-AFC as substrate preincubated for 60 mins followed by substrate addition by fluorescence assay; format: cell-based, U-937
[3] = Propionaldehyde reactivity assessed as half life of the compound at pH 7.4 by LC-UV method; format: physicochemical
[4] = Protein binding in human plasma at 10 uM after 6 hrs by LC-MS/MS method; format: ADME, cell-free; settings: read-out: PPB (converted)
[5] = Intrinsic clearance in human liver microsomes at 1 uM after 5 to 40 mins by LC-MS/MS method; format: ADME; settings: read-out: CLH
[6] = Intrinsic clearance in rat hepatocytes assessed per 10^6 cells at 1 uM after 10 to 90 mins by LC-MS/MS method; format: ADME, cell-based, Hepatocyte
[7] = Protein binding in rat plasma at 10 uM after 6 hrs by LC-MS/MS method; format: ADME, cell-free; settings: read-out: PPB (converted)
[8] = Apparent permeability across apical to basolateral side in human Caco2 cells at 10 uM after 1 hr by LC-MS method; settings: Caco-2
[9] = Apparent permeability across basolateral to apical side in human Caco2 cells at 10 uM after 1 hr by LC-MS method; settings: Caco-2
[10] = Efflux ratio of apparent permeability across basolateral to apical over apical to basolateral side in human Caco2 cells at 10 uM after 1 hr by LC-MS method; settings: Caco-2
[11] = Intrinsic clearance in human hepatocytes assessed per 10^6 cells at 1 uM after 10 to 90 mins by LC-MS/MS method; format: ADME, cell-based, Hepatocyte
[12] = Intrinsic clearance in dog hepatocytes assessed per 10^6 cells at 1 uM after 10 to 90 mins by LC-MS/MS method; format: ADME, cell-based, Canis lupus familiaris, Hepatocyte
[13] = Protein binding in dog plasma at 10 uM after 6 hrs by LC-MS/MS method; format: ADME, cell-free, Canis lupus familiaris; settings: read-out: PPB (converted)
[14] = Clearance in Han Wistar rat at 1 mg/kg, iv and 3 mg/kg, po; format: ADME, organism-based; settings: in vivo
Summary of the method: (§1)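 Han Wistar rat PK with 1 mg/kg iv and 3 mg/kg po doses, both in pH3 buffer. Clearance is given in ml/min/kg, Vss in L/kg and t1/2 in h.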

[15] = Volume of distribution at steady state in Han Wistar rat at 1 mg/kg, iv and 3 mg/kg, po; format: ADME, organism-based; settings: in vivo, read-out: Vdss; summary of the method: as §1
[16] = Half life in Han Wistar rat at 1 mg/kg, iv and 3 mg/kg, po; format: ADME, organism-based; settings: in vivo; summary of the method: as §1
[17] = Oral bioavailability in Han Wistar rat at 3 mg/kg; format: ADME, organism-based; settings: in vivo; summary of the method: as §1
[18] = Clearance in Beagle dog at 1 mg/kg, iv and 2 mg/kg, po; format: ADME, organism-based, Canis lupus familiaris; settings: in vivo
[19] = Volume of distribution at steady state in Beagle dog at 1 mg/kg, iv and 2 mg/kg, po; format: ADME, organism-based, Canis lupus familiaris; settings: in vivo, read-out: Vdss
[20] = Half life in Beagle dog at 1 mg/kg, iv and 2 mg/kg, po; format: ADME, organism-based, Canis lupus familiaris; settings: in vivo
[21] = Oral bioavailability in Beagle dog at 2 mg/kg; format: ADME, organism-based, Canis lupus familiaris; settings: in vivo
[22] = molecular target: Voltage-gated inwardly rectifying potassium channel KCNH2 (Homo sapiens, UniProt Q12809)
Chain of Voltage-gated inwardly rectifying potassium channel KCNH2 (Q12809 whole entry): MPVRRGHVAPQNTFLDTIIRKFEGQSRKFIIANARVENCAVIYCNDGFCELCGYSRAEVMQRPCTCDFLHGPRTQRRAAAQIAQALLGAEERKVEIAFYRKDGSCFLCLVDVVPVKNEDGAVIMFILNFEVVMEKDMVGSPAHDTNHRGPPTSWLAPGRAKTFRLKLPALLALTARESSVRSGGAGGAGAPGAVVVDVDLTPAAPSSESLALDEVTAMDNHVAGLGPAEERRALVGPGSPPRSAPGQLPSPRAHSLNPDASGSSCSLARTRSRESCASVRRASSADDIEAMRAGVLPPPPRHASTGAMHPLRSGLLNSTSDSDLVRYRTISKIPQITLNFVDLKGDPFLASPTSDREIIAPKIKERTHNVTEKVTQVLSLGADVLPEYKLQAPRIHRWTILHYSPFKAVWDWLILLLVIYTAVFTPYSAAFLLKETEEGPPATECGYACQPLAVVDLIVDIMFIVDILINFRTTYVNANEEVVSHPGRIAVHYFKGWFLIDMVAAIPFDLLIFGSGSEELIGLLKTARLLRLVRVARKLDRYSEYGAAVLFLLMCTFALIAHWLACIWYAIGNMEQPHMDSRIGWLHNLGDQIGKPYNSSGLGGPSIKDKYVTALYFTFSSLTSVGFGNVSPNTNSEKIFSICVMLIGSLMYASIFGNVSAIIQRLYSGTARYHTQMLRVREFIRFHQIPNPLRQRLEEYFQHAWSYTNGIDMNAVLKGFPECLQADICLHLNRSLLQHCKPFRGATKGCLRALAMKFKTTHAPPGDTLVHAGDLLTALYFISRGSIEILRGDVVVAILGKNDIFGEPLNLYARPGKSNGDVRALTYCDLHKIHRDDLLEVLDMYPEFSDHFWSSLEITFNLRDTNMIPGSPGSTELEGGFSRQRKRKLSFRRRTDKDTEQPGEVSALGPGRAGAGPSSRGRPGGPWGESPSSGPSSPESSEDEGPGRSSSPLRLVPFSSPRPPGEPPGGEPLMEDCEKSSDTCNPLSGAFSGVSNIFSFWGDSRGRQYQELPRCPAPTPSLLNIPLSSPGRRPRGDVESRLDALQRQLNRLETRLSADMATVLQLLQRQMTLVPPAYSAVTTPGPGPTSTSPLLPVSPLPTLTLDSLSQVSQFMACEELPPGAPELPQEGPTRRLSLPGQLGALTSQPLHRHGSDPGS

physchem [23] = settings: pH 7.4
physchem [24] = settings: octanol/water, pH 7.4
[25] = Clearance in Sprague-Dawley rat at 1 mg/kg, iv or 3 mg/kg, po; format: ADME, organism-based; settings: in vivo
[26] = Volume of distribution at steady state in Sprague-Dawley rat at 1 mg/kg, iv or 3 mg/kg, po; format: ADME, organism-based; settings: in vivo, read-out: Vdss
[27] = Half life in Sprague-Dawley rat at 1 mg/kg, iv or 3 mg/kg, po; format: ADME, organism-based; settings: in vivo
[28] = Oral bioavailability in Sprague-Dawley rat at 3 mg/kg; format: ADME, organism-based; settings: in vivo

T1 sequence (P53634 25-134 limits assumed): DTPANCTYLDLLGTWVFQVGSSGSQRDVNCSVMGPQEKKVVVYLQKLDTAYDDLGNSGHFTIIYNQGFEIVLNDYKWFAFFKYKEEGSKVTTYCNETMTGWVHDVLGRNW
T1 sequence (P53634 231-394 limits assumed): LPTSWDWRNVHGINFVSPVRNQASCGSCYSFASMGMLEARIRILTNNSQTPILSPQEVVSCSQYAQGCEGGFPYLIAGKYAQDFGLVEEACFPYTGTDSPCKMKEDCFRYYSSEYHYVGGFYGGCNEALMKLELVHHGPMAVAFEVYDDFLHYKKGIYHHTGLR
T1 sequence (P53634 395-463 limits assumed): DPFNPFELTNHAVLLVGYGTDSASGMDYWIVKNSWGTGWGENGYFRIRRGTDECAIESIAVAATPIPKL

Structure (SMILES)	IC50 (Dipeptidyl peptidase 1 [1]) [nM]	IC50 (Dipeptidyl peptidase 1 [2]) [nM]	half-life [3] [h]	fraction unbound at 6 h, 10 µM [4]	microsomal CLint at 1 µM [5] [µL/min/mg]	CLH [6] [µL/min/10^6 cells]	fraction unbound at 6 h, 10 µM [7]	Papp A→B at 1 h, 10 µM [8] [×10⁻⁶ cm/s]	Papp B→A at 1 h, 10 µM [9] [×10⁻⁶ cm/s]	intrinsic clearance (CLint) [11] [µL/min/10^6 cells]	logD at 10 µM (physchem [24])	other results
N#Cc1ccc(-c2ccc(C[C@@H](C#N)NC(=O)[C@@H]3CCC[C@@H]3N)cc2)cc1	1000	1260	> 50	–	–	–	–	–	–	–	–	–
N#Cc1ccc(-c2ccc(C[C@@H](C#N)NC(=O)[C@@H]3CNCCCO3)cc2)cc1	39.8	31.6	> 50	0.09	9.5	< 3.5	0.24	19	45	< 3.5	1.1	efflux ratio at 1 h, 10 µM [10]: 2.4; CLH [12]: < 4 µL/min/10^6 cells; fraction unbound at 6 h, 10 µM [13]: 0.25; clearance [14]: 3.8 mL/min/kg; Vd [15]: 2 L/kg; half-life [16]: 6.2 h; bioavailability [17]: 25%; clearance [18]: 4.1 mL/min/kg; Vd [19]: 3.9 L/kg; half-life [20]: 10.7 h; bioavailability [21]: 71%; IC50 [22]: 17000 nM; solubility kinetic at 2 h (physchem [23]; phosphate buffered saline): 170 µM (≈ 63.7 µg/mL)
CCn1c(=O)oc2ccc(-c3ccc(C[C@@H](C#N)NC(=O)[C@@H]4CNCCCO4)cc3)cc21	–	–	> 50	0.06	< 14	< 3.5	0.08	–	–	< 3.5	–	CLH [12]: < 3.5 µL/min/10^6 cells; fraction unbound at 6 h, 10 µM [13]: 0.14; clearance [18]: 6 mL/min/kg; Vd [19]: 9 L/kg; half-life [20]: 16 h; bioavailability [21]: 85%; clearance [25]: 4 mL/min/kg; Vd [26]: 2 L/kg; half-life [27]: 8 h; bioavailability [28]: 36%
N#Cc1ccc(-c2ccc(C[C@@H](C#N)NC(=O)C3CNCCCO3)cc2)cc1 (mixture of isomers)	63.1	–	> 50	–	–	–	–	–	–	–	1.1	–
CN1C(=O)Cc2ccc(-c3ccc(C[C@@H](C#N)NC(=O)C4(N)CCOCC4)cc3)cc21	–	1.58	–	–	–	–	–	–	–	–	–	–
N#Cc1ccc(-c2ccc(C[C@@H](C#N)NC(=O)[C@H]3CCCC[C@@H]3N)cc2)cc1	501	398	> 50	–	–	–	–	–	–	–	–	–
N#Cc1ccc(-c2ccc(C[C@@H](C#N)NC(=O)[C@H]3CCCNC3)cc2)cc1	> 10000	–	–	–	–	–	–	–	–	–	0.2	–
N#Cc1ccc(-c2ccc(C[C@@H](C#N)NC(=O)[C@@H]3CCCCC[C@@H]3N)cc2)cc1	39.8	31.6	> 50	0.03	13	< 3.5	0.08	11	23	–	2	efflux ratio at 1 h, 10 µM [10]: 2; IC50 [22]: 3600 nM; solubility kinetic at 2 h (physchem [23]; buffer): 175 µM (≈ 67.6 µg/mL)
N#Cc1ccc(-c2ccc(C[C@@H](C#N)NC(=O)[C@H]3CNCCO3)cc2)cc1	> 10000	–	> 50	–	–	–	–	–	–	–	1.6	–
Cc1noc2ccc(-c3ccc(C[C@@H](C#N)NC(=O)[C@@H]4CNCCCO4)cc3)cc12	15.8	15.8	–	–	–	–	–	–	–	–	1.5	–
N#Cc1ccc(-c2ccc(C[C@@H](C#N)NC(=O)[C@@H]3CNCCO3)cc2)cc1	398	501	> 50	–	–	–	–	–	–	–	1.4	–
Cn1c(=O)sc2ccc(-c3ccc(C[C@@H](C#N)NC(=O)[C@@H]4CNCCCO4)cc3)cc21	2.51	3.16	> 50	0.07	< 15	< 3.5	0.05	11	51	< 3.5	1.5	efflux ratio at 1 h, 10 µM [10]: 4.7; CLH [12]: < 3.5 µL/min/10^6 cells; clearance [25]: 3 mL/min/kg; Vd [26]: 2 L/kg; half-life [27]: 8 h; bioavailability [28]: 26%; IC50 [22]: 23000 nM; solubility kinetic at 2 h (physchem [23]; buffer): 170 µM (≈ 74.2 µg/mL)
Cc1cc(-c2ccc(C[C@@H](C#N)NC(=O)[C@@H]3CNCCCO3)cc2)cc2c1oc(=O)n2C	10	7.94	> 50	0.08	< 14	< 3.5	0.03	13	76	< 3.5	1.5	efflux ratio at 1 h, 10 µM [10]: 5.9; CLH [12]: < 3.5 µL/min/10^6 cells; fraction unbound at 6 h, 10 µM [13]: 0.13; clearance [25]: 1 mL/min/kg; Vd [26]: 0.5 L/kg; half-life [27]: 8 h; bioavailability [28]: 24%; IC50 [22]: > 33000 nM; solubility kinetic at 2 h (physchem [23]; phosphate buffered saline): 175 µM (≈ 76 µg/mL)
N#C[C@H](Cc1ccc(-c2ccc3oc(=O)n(CC(F)F)c3c2)cc1)NC(=O)[C@@H]1CNCCCO1	6.31	6.31	> 50	0.07	< 14	< 3.5	0.06	8	80	5	1	fraction unbound at 6 h, 10 µM [13]: 0.15; clearance [25]: 4 mL/min/kg; Vd [26]: 2 L/kg; half-life [27]: 7 h; bioavailability [28]: 29%; solubility kinetic at 2 h (physchem [23]; buffer): 190 µM (≈ 89.4 µg/mL)
N#Cc1ccc(-c2ccc(C[C@@H](C#N)NC(=O)[C@H]3CNCCCO3)cc2)cc1	6310	–	> 50	–	–	–	–	–	–	–	1.2	–
